The values that follow come from ChEMBL document CHEMBL1667766, “Synthesis of elastin based peptides conjugated to benzisoxazole as a new class of potent antimicrobials--A novel approach to enhance biocompatibility” (2011).

What all share (assay type): functional
Test [1] has as its system Escherichia coli. The test can be described thus: Antimicrobial activity against Escherichia coli after 72 hrs by microdilution method.
For test [2], the system named is Xanthomonas oryzae. Nature of the test: Antimicrobial activity against Xanthomonas oryzae after 72 hrs by microdilution method.
Test [3] deals with Klebsiella pneumoniae. The test can be described thus: Antimicrobial activity against Klebsiella pneumoniae after 72 hrs by microdilution method.
For test [4], the system named is Staphylococcus. The test can be described thus: Antimicrobial activity against coagulase positive Staphylococcus after 72 hrs by microdilution method.
Test [5] relates to Aspergillus niger. The test can be described thus: Antifungal activity against Aspergillus niger after 72 hrs by microdilution method.
Test [6] relates to Aspergillus flavus. The test can be described thus: Antifungal activity against Aspergillus flavus after 72 hrs by microdilution method.
The subject of test [7] is Fusarium oxysporum. Nature of the test: Antifungal activity against Fusarium oxysporum after 72 hrs by microdilution method.
For test [8], the system named is Escherichia coli. The test can be described thus: Antimicrobial activity against Escherichia coli after 24 hrs by agar well diffusion method. An outline of the steps: (§1)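 Bacteria grown in nutrient broth at 37 °C for 24 h, subcultured in 25 mL broth at room temperature, then spread on nutrient agar. Wells (6 mm cork borer) filled with 0.1 mL test solution in DMSO, prepared from a 1 mg/mL stock. Amoxicillin as reference, DMSO as negative control. Plates kept 24 h at 37 °C; inhibition zone measured in mm.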

Test [9] has as its system Xanthomonas oryzae. The test can be described thus: Antimicrobial activity against Xanthomonas oryzae after 24 hrs by agar well diffusion method.
Test [10] relates to Klebsiella pneumoniae. The test can be described thus: Antimicrobial activity against Klebsiella pneumoniae after 24 hrs by agar well diffusion method. An outline of the steps: as §1
Test [11] has as its system Staphylococcus. Nature of the test: Antimicrobial activity against coagulase positive Staphylococcus after 24 hrs by agar well diffusion method. An outline of the steps:
as §1

Test [12] deals with Aspergillus niger. The test can be described thus: Antifungal activity against Aspergillus niger after 24 hrs by agar well diffusion method. An outline of the steps:
(§2)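 Fungi subcultured in 25 mL nutrient broth for one day to give inoculum, then spread on solidified Sabouraud agar. Wells punched with a 6 mm cork borer and filled with 0.1 mL test solution in DMSO, prepared from a 1 mg/mL stock. Bavistin as reference, DMSO as negative control. Read-out is inhibition zone diameter (mm).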

The test system of test [13] is Aspergillus flavus. Nature of the test: Antifungal activity against Aspergillus flavus after 24 hrs by agar well diffusion method. An outline of the steps:
as §2

In test [14] the test system is Fusarium oxysporum. The test can be described thus: Antifungal activity against Fusarium oxysporum after 24 hrs by agar well diffusion method. An outline of the steps: as §2

≈ marks a conversion by molar mass, not a printed value. *1 amine or outer side, *2 acyl side, *3 side chain or, on linkers, in order; H or OH if unused. Where a SMILES comes first, the peptide text is derived from it. [ ]: non-standard residue; d: D form. The star is where a group is joined. X2 = CC(C)[C@H](N[*:1])C(=O)NC(=O)[*:2]; Boc = CC(C)(C)OC(=O)*; OcHex = C1CCC(O*)CC1

Turning to `CC(C)(C)OC(=O)N[C@@H](Cc1ccccc1)C(=O)O`, the MIC in test [1], in test [2], in test [3], in [4], in test [5] and in [6] was > 50 µg/mL throughout. Further, in [7], the MIC is > 50 µg/mL.
In the case of `N[C@@H](Cc1ccccc1)C(=O)N1CCC(c2noc3cc(F)ccc23)CC1.O=C(O)C(F)(F)F`, the “inhibition zone (IZ)” value amounted to 14 mm in [8]; 11 mm in test [9]; 10 mm in test [10]; 9 mm in test [11]; 16 mm in test [12]; 11 mm in [13]. For the same molecule, in test [14], the “inhibition zone (IZ)” value is listed as 14 mm. In addition, the MIC came to 20 µg/mL in [1]; 15 µg/mL in test [2]; 16 µg/mL in [3]; 18 µg/mL in test [4]; 18 µg/mL in test [5]; 22 µg/mL in [6]. In [7], this molecule came in with an MIC of 21 µg/mL.
`N[C@@H](Cc1c[nH]c2ccccc12)C(=O)N1CCC(c2noc3cc(F)ccc23)CC1.O=C(O)C(F)(F)F`: the “inhibition zone (IZ)” value in [8] came out at 8 mm; in [9], 6 mm; in [10], 5 mm; in test [11] it was 4 mm; in test [12], 11 mm; in test [13] it was 4 mm. Moreover, in [14], the “inhibition zone (IZ)” value is reported as 7 mm. Moreover, the MIC in [1] is 38 µg/mL; in [2], 26 µg/mL; in test [3] it was 31 µg/mL; in test [4], 36 µg/mL; in [5], 32 µg/mL; in test [6], 41 µg/mL. In test [7], this molecule showed an MIC of 39 µg/mL.
Take `N[C@@H](Cc1ccc(O)cc1)C(=O)N1CCC(c2noc3cc(F)ccc23)CC1.O=C(O)C(F)(F)F`: the “inhibition zone (IZ)” value was found to be 7 mm in test [8]; 5 mm in test [9]; 4 mm in test [10]; 4 mm in [11]; 10 mm in test [12]; 3 mm in [13]. Moreover, the “inhibition zone (IZ)” value in test [14] turned out to be 6 mm. For the same molecule, the MIC in [1] turned out to be 40 µg/mL; in test [2], 29 µg/mL; in test [3], 34 µg/mL; in test [4] it was 39 µg/mL; in test [5] it was 34 µg/mL; in test [6], 43 µg/mL. Besides, inhibition of growth in test [7] (MIC) required 41 µg/mL.
With `CC[C@@H](C)[C@H](NC(=O)CNC(=O)CN)C(=O)N1CCC[C@H]1C(=O)N1CCC(c2noc3cc(F)ccc23)CC1.O=C(O)C(F)(F)F`, the “inhibition zone (IZ)” value in test [8] worked out at 20 mm; in [9], 15 mm; in test [10], 14 mm; in [11], 12 mm; in [12], 22 mm; in test [13], 14 mm. The “inhibition zone (IZ)” value in test [14] was 18 mm. Further, the MIC in test [1] came out at 15 µg/mL; in test [2] it was 12 µg/mL; in test [3], 12 µg/mL; in test [4], 14 µg/mL; in test [5] it was 13 µg/mL; in [6], 16 µg/mL. In test [7], it took 17 µg/mL to inhibit growth (MIC).
Regarding `Fc1ccc2c(C3CCNCC3)noc2c1`, the “inhibition zone (IZ)” value in test [8] is 3 mm; in test [9] it was 4 mm; in [10], 3 mm; in test [11], 3 mm; in test [12], 3 mm; in test [13] it was 2 mm. In [14], the “inhibition zone (IZ)” value is 4 mm. In addition, the MIC in test [1], in test [2], in test [3], in test [4], in test [5] and in test [6] was > 50 µg/mL in each case. For the same molecule, in test [7], the MIC is > 50 µg/mL.
On to `CC[C@@H](C)[C@H](NC(=O)CNC(=O)CNC(=O)OC(C)(C)C)C(=O)N1CCC[C@H]1C(=O)O`, for which the MIC in test [1], in [2], in [3], in [4], in [5] and in test [6] was > 50 µg/mL in each case. Also, in [7], the MIC was > 50 µg/mL.
For `CC(C)(C)OC(=O)N[C@@H](Cc1c[nH]c2ccccc12)C(=O)O`, the MIC in [1], in test [2], in test [3], in [4], in test [5] and in [6] was > 50 µg/mL throughout. Further, the MIC in [7] was > 50 µg/mL.
With `CC(C)[C@H](NC(=O)CNC(=O)[C@@H]1CCCN1C(=O)[C@H](Cc1ccccc1)NC(=O)CNC(=O)[C@H](CCC(=O)OC1CCCCC1)NC(=O)CNC(=O)OC(C)(C)C)C(=O)NCC(=O)N[C@H](C(=O)N1CCC[C@H]1C(=O)NCC(=O)N[C@H](C(=O)NCC(=O)N[C@H](C(=O)N1CCC[C@H]1C(=O)NCC(=O)N[C@H](C(=O)NCC(=O)N[C@H](C(=O)N1CCC[C@H]1C(=O)NCC(=O)N[C@@H](Cc1ccccc1)C(=O)NCC(=O)N[C@@H](Cc1ccccc1)C(=O)N1CCC[C@H]1C(=O)NCC(=O)N[C@@H](Cc1ccccc1)C(=O)NCC(=O)N[C@@H](Cc1ccccc1)C(=O)N1CCC[C@H]1C(=O)O)C(C)C)C(C)C)C(C)C)C(C)C)C(C)C` (Boc-GE(OcHex)GFPGVGVPGVGVPGVGVPGFGFPGFGFP-OH), the MIC in test [1], in [2], in [3], in test [4], in test [5] and in test [6] was > 50 µg/mL each time. In test [7], the MIC was > 50 µg/mL.
Regarding `CC(C)[C@H](NC(=O)CNC(=O)[C@@H]1CCCN1C(=O)[C@H](Cc1ccccc1)NC(=O)CNC(=O)[C@H](Cc1ccccc1)NC(=O)CNC(=O)[C@@H]1CCCN1C(=O)[C@H](Cc1ccccc1)NC(=O)CNC(=O)[C@@H](NC(=O)CNC(=O)[C@@H]1CCCN1C(=O)[C@@H](NC(=O)NC(=O)[C@@H](NC(=O)CNC(=O)[C@@H]1CCCN1C(=O)[C@H](Cc1ccccc1)NC(=O)CNC(=O)[C@H](CCC(=O)OC1CCCCC1)NC(=O)CNC(=O)OC(C)(C)C)C(C)C)C(C)C)C(C)C)C(=O)NCC(=O)N[C@H](C(=O)N1CCC[C@H]1C(=O)NCC(=O)N[C@H](C(=O)NCC(=O)N[C@@H](Cc1ccccc1)C(=O)N1CCC[C@H]1C(=O)O)C(C)C)C(C)C` (Boc-GE(OcHex)GFPG[X2]VPGVGFPGFGFPGVGVPGVGFP-OH), the MIC in test [1], in test [2], in test [3], in test [4], in test [5] and in test [6] was > 50 µg/mL throughout. Further, in [7], the MIC was > 50 µg/mL.
For `CC(C)(C)OC(=O)NCC(=O)N[C@@H](Cc1ccccc1)C(=O)NCC(=O)N[C@@H](Cc1ccccc1)C(=O)N1CCC[C@H]1C(=O)O` (Boc-GFGFP-OH), the MIC in test [1], in [2], in test [3], in test [4], in test [5] and in test [6] was > 50 µg/mL each time. Besides, the MIC in test [7] was > 50 µg/mL.
For the molecule `C[C@H](NC(=O)CNC(=O)CNC(=O)OC(C)(C)C)C(=O)N1CCC[C@H]1C(=O)O` (Boc-GGAP-OH), the MIC in [1], in [2], in test [3], in test [4], in [5] and in test [6] was > 50 µg/mL in each case. Besides, in test [7], the MIC is > 50 µg/mL.
`CC(C)(C)OC(=O)NCC(=O)NCC(=O)N[C@@H](Cc1ccccc1)C(=O)N1CCC[C@H]1C(=O)O` (Boc-GGFP-OH): the MIC in test [1], in [2], in test [3], in [4], in [5] and in test [6] was > 50 µg/mL throughout. In [7], the MIC was > 50 µg/mL.
For the molecule `CC(C)[C@H](NC(=O)CNC(=O)OC(C)(C)C)C(=O)NCC(=O)N[C@H](C(=O)N1CCC[C@H]1C(=O)O)C(C)C` (Boc-GVGVP-OH), the MIC in [1], in test [2], in [3], in test [4], in [5] and in test [6] was > 50 µg/mL in each case. In [7], the MIC is > 50 µg/mL.
`CC1(C)S[C@@H]2[C@H](NC(=O)[C@H](N)c3ccc(O)cc3)C(=O)N2[C@H]1C(=O)O` [AMOXICILLIN]: the “inhibition zone (IZ)” value in test [8] is reported as 11 mm; in test [9], 8 mm; in test [10], 8 mm; in test [11], 7 mm. Moreover, the MIC in [1] is 24 µg/mL (≈ 65.7 µM); in [2] it was 18 µg/mL (≈ 49.3 µM); in test [3], 20 µg/mL (≈ 54.7 µM); in test [4], 23 µg/mL (≈ 62.9 µM).
Take `COC(=O)Nc1nc2ccccc2[nH]1` [CARBENDAZIM]: the “inhibition zone (IZ)” value in [12] worked out at 12 mm; in test [13], 7 mm; in [14], 10 mm. Moreover, the figures for the MIC in test [5], in test [6] and in test [7] were 22 µg/mL (≈ 115 µM), 26 µg/mL (≈ 136 µM) and 25 µg/mL (≈ 131 µM), respectively.
